Results: publication PMC9110138 (Biomedicine & Pharmacotherapy, 2022)

Columns and labels:
[1] = test system: SARS-CoV-2 pseudoparticles; conditions: cited from earlier work
[2] = molecular target: human recombinant CYP3A4 (Homo sapiens, UniProt P08684); conditions: microsomal and recombinant enzyme experiments; cited from earlier work
[3] = test system: HSA; conditions: previous investigation; cited from earlier work
[4] = test system: SARS-CoV-2; conditions: cited from earlier work; for effect on viral replication in Calu-3 cells: infected with SARS-CoV-2 at MOI 0.001 for 90 min
[5] = test system: PHHs; conditions: up to 50 μM, 24 h cytotoxicity assays; cited from earlier work
[6] = test system: human intestinal epithelial cells; conditions: up to 50 μM, 24 h cytotoxicity assays; cited from earlier work
[7] = canavanine, replacing arginine in P2 and P4; cited from earlier work
[8] = molecular target: CYP2D6 (Homo sapiens, UniProt P10635); assay: Fluorometric CYP2D6 assay in human hepatic microsomes; format: in vitro ADME; conditions: MI-1851 50 µM; quinidine 3 µM
In short: (§1)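 Human hepatic microsomes were mixed with assay buffer and NADPH-generating system. They were preincubated 15 min at 37 °C with test compound (added solutions 0–250 µM), reference inhibitor or buffer-only background control. A fluorogenic substrate/NADP+ mixture followed, with final protein 10 µg/well. Fluorescence ex/em was 406/468 nm (CYP1A2), 415/502 nm (CYP2C9) and 390/468 nm (CYP2D6). Results are substrate RFU% as mean ± SEM, n = 3 or 4.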

[9] = molecular target: CYP2C9 (Homo sapiens, UniProt P11712); assay: Fluorometric CYP2C9 assay in human hepatic microsomes; format: in vitro ADME; conditions: MI-1851 50 µM; tienilic acid 60 µM
In short: as §1

[10] = molecular target: T1, CYP1A2 (Homo sapiens, UniProt P05177); assay: CYP1A2 luminescent P450-Glo assay in PHHs; format: cell-based; conditions: 2 h; MI-1851 10, 20, 50 and 100 µM; α-naphthoflavone 10 µM
T1 sequence (P05177 1-516): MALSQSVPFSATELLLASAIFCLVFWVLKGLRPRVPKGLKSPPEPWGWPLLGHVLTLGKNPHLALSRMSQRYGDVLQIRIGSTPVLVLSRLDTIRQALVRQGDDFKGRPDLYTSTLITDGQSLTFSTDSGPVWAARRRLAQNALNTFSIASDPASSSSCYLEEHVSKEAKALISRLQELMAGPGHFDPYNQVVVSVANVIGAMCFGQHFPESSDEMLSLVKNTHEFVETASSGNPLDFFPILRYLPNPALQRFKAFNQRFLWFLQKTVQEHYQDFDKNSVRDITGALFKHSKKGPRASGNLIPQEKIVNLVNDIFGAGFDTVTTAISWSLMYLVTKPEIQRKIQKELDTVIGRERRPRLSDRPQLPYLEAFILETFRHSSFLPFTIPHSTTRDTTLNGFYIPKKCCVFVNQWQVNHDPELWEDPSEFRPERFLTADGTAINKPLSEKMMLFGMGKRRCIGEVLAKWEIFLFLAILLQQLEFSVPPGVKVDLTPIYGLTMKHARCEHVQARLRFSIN
In short: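 Cryopreserved primary human hepatocytes were thawed in recovery medium and plated for 6 h in medium with 5% FBS. They were then kept FBS-free on collagen-coated membrane inserts at 37 °C, 5% CO2. Cells were washed in serum-free medium and exposed 2 h to test compound (0–100 µM; freshly diluted from 10 mM DMSO stock). CYP1A2 was read by P450-Glo with luciferin 1A2. Groups were compared by one-way ANOVA/Tukey.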

[11] = molecular target: T1, CYP1A2; assay: Fluorometric CYP1A2 assay in human hepatic microsomes; format: in vitro ADME; conditions: MI-1851 50 µM; α-naphthoflavone 6 µM
In short: as §1

Sequence of human recombinant CYP3A4 (P08684 whole entry): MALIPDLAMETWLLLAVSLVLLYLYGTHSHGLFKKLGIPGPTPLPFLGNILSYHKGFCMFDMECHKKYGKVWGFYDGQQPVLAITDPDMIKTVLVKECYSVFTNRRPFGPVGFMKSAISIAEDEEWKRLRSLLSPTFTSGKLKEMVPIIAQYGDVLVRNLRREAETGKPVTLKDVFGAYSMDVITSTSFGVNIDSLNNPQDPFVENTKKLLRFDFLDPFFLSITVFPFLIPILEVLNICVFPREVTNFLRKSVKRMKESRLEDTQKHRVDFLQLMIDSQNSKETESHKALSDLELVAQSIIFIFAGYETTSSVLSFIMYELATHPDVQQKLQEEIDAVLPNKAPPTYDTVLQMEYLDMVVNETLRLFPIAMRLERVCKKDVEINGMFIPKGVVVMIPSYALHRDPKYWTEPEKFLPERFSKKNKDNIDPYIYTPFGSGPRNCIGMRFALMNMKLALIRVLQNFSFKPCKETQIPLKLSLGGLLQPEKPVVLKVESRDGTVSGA
Sequence of CYP2D6 (P10635 whole entry): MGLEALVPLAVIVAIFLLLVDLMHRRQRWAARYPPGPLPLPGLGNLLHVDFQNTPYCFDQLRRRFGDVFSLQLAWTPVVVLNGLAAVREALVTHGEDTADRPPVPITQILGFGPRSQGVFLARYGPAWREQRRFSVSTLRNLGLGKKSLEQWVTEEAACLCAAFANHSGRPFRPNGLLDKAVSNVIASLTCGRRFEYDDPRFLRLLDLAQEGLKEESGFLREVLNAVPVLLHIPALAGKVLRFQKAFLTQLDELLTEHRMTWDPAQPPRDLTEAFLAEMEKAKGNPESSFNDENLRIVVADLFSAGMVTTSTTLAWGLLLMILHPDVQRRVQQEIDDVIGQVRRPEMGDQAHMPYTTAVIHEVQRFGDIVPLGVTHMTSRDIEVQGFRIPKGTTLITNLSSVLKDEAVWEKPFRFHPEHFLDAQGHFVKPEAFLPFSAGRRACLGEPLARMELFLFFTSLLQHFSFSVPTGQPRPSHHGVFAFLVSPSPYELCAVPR
Sequence of CYP2C9 (P11712 whole entry): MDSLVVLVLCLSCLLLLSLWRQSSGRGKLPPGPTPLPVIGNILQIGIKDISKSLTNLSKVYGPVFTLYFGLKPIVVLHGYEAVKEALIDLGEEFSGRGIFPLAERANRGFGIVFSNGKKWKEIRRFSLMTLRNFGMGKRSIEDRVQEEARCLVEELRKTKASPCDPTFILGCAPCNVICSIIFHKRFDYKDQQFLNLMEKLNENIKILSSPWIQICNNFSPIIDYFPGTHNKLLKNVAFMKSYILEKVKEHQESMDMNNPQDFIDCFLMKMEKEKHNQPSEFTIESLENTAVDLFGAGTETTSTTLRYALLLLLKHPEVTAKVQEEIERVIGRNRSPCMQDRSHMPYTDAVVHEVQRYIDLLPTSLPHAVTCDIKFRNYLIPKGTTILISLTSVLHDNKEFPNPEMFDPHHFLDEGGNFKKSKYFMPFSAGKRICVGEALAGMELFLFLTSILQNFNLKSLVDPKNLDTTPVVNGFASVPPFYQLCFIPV

CCOC(=O)[C@H]1O[C@@H]1C(=O)N[C@@H](CC(C)C)C(=O)NCCC(C)C [E64d]
effect on infection with SARS-CoV-2 pseudoparticles [1]: could decrease infection

N=C(N)c1cccc(C[C@H](NS(=O)(=O)c2cccc(-c3ccc(Cl)cc3Cl)c2)C(=O)N2CCC(CCN)CC2)c1.O=C(O)C(F)(F)F.O=C(O)C(F)(F)F [MI-432]
inhibition of CYP3A4 [2]: potent inhibitors of CYP3A4 at the nanomolar or low micromolar range | interactions with HSA [3]: no or only weak interactions | effect on viral titers in human airway epithelial Calu-3 cells [4]: efficiently reduced | effect on viral replication in Calu-3 cells [4]: inhibit viral replication

COc1ccc(-c2cccc(S(=O)(=O)N[C@@H](Cc3cccc(C(=N)N)c3)C(=O)N3CCN(C(=O)NC4CCCCC4)CC3)c2)c(OC)c1 [MI-1900]
inhibition of CYP3A4 [2]: potent inhibitors of CYP3A4 at the nanomolar or low micromolar range | damage to PHHs [5]: did not cause damage | damage to human intestinal epithelial cells [6]: did not cause damage | interactions with HSA [3]: no or only weak interactions | effect on viral titers in human airway epithelial Calu-3 cells [4]: efficiently reduced | effect on viral replication in Calu-3 cells [4]: inhibit viral replication

N=C(N)NOCC[C@H](N)C(=O)O [canavanine]
pKa [7]: 7.04

C=C[C@H]1C[N@@]2CC[C@H]1C[C@@H]2[C@@H](O)c1ccnc2ccc(OC)cc12 [quinidine]
effect on human microsomal CYP2D6 activity [8]: significant inhibition

O=C(O)COc1ccc(C(=O)c2cccs2)c(Cl)c1Cl [tienilic acid]
effect on human microsomal CYP2C9 activity [9]: significant inhibition

O=c1cc(-c2ccccc2)oc2c1ccc1ccccc12 [α-naphthoflavone]
effect on CYP1A2 activity in PHHs [10]: significant inhibitory effects | effect on human microsomal CYP1A2 activity [11]: significant inhibition

aprotinin
effect on virus replication in vitro ([4]; 10 µM, 48 h post infection): decreased the virus replication | effect on viral replication in Calu-3 cells [4]: inhibit viral replication
